# Compounds with a hit are over-represented: about 2.9% of the library has one in this group of screens.
# PRMT1 FP inh = blocks human protein arginine methyltransferase 1. recombinant PRMT1, activity-based probe fluorescence polarization. inhibition, % at 2.79 µM. Q99873. 1.3% of 370,000 active;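 active = inhibition above about 21% made by adding two undisclosed values, limit read from the data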
# SIAE inh = human SIAE inhibition, primary screen. Q9HAT2. SIAE FP-Rh probe binding, fluorescence polarization. inhibition, % at 9.66 µM. 0.69% of 370,000 active;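 active = inhibition above a cutoff: mean of compounds within the control limits plus 3 SD of those, cut at about 17% in these data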;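 note: 0% = plate median of compound wells and 100% = probe without SIAE protein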
# Target sequence (Q9HAT2 whole entry, looked up): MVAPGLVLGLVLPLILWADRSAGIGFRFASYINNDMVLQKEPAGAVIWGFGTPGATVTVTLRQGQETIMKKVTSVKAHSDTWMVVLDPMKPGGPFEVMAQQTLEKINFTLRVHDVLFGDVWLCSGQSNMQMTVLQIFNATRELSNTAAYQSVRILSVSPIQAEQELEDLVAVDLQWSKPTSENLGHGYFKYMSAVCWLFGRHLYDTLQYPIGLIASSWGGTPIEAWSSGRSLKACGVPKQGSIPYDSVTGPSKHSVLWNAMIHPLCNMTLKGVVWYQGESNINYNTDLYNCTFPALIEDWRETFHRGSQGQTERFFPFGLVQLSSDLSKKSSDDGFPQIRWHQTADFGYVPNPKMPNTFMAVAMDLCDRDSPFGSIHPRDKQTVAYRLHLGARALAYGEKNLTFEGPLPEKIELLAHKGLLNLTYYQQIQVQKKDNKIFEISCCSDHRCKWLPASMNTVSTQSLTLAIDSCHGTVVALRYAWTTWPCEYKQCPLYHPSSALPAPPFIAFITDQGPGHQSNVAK
# TCR CD3 inh = human TCR-CD3 binding inhibition; TAMRA-labeled TCR probe fluorescence, biochemical; inhibition, % at 9.4 µM; 0.37% of 360,000 active; in the data active = inhibition above about 19%;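 note: recombinant mutant TCR 2C K166C tagged with TAMRA read by polarization; 0% = receptor in buffer alone and 100% = receptor with positive control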
# HTRA1 inhibitor = inhibitors of human serine peptidase HTRA1; Q92743; 0.5% of 340,000 active; recombinant HTRA1, FP-rhodamine activity-based probe, fluorescence polarization; inhibition, % at 5.96 µM; in the data active = inhibition above about 36%;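 note: 0% = enzyme with DMSO and 100% = wells lacking enzyme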
# PAD4 inh = blocks human protein arginine deiminase 4 | AID 485272 | inhibition, % at 6.36 µM | recombinant PAD4, RCA probe fluorescence polarization | 0.41% of 330,000 active | Q9UM07;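 active = percent inhibition above a cutoff equal to the mean of all tested compounds plus 3 SD, cut at about 15% in these data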;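 note: 0% = PAD4 with RCA probe and DMSO and 100% = probe without PAD4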
# ABHD4 inh = inhibitors of mouse ABHD4. Q8VD66. purified mABHD4, FP-Rh probe fluorescence polarization. inhibition, % at 8.92 µM. 0.54% of 370,000 active. AID 720543;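 active = inhibition exceeding the mean over every tested compound plus 3 SD, cut at about 30% in these data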;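 note: 0% = plate median of compound wells and 100% = S159A mutant with DMSO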
#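 Test system: mABHD4 protein | Buffer or medium: HEPES pH 7.0 buffer, 150 mM NaCl, 0.01% Pluronic F-127 | Probe or stimulus: FP-Rh fluorescent activity-based probe, added after compound pre-incubation | Timing: Pre-incubation 45 min, probe exposure 60 min, at 25 °C | Technique: Fluorescence polarization, excitation 525 nm, emission 598 nm, BODIPY TMR filters | Repeats: Single well per compound (singlicate)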
# PRMT1 confirm = PRMT1 (human) inhibition, FP confirmation; shares compounds with PRMT1 FP inh; recombinant His-PRMT1, activity-based probe fluorescence polarization; inhibition, % at 2.79 µM; 42% of 3,300 active;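 active = mean inhibition across replicates above the hit cutoff derived for the earlier primary screen, cut at about 22% in these data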
# The depositor's hits bear a star; · = no result given.
SMILES,PRMT1 FP inh,SIAE inh,TCR CD3 inh,HTRA1 inhibitor,PAD4 inh,ABHD4 inh,PRMT1 confirm
O=C(O)c1cc(N2C(=O)C=CC2=O)cc(N2C(=O)C=CC2=O)c1,75*,4,6,-2,·,24,97*
CCOc1cc(/C=C2\C(=O)N(Cc3ccc(C)cc3)C(C)=C2C(=O)OC)ccc1O,41*,5,6,16,-6,25,6
O=C1C(=Cc2ccccc2O)SC(=S)N1CCCN1CCOCC1,68*,5,1,3,·,4,83*
Cc1ccccc1NC(=O)Cc1nc(COC(=O)c2ccc([N+](=O)[O-])cc2)cs1,2,-4,4,1,·,25,·
Cc1c(Cl)cnn1CC(=O)NC1C(=O)N2C(C(=O)O)=C(CSc3nnnn3C)CSC12 (stereo not given),62*,-5,1,-1,0,1,35*
Cc1ccc(CNC(=O)CCS(=O)(=O)c2cc(Br)cc3c2N(C(=O)C2CC2)CC3)o1,48*,3,1,3,2,5,3
CCCc1cc(=O)n2[nH]c(-c3ccccc3)cc2n1,-3,2,-7,7,-1,3,·
CCCCCCOc1ccc(N2C(=O)CC(NCCc3ccc(S(N)(=O)=O)cc3)C2=O)cc1 (stereo not given),42*,0,1,-6,1,-3,8
CCC(CO)n1c(SCc2cc(=O)oc3cc(C)ccc23)nc2ccccc2c1=O (stereo not given),77*,-4,7,-30,7,-17,67*
COc1ccc(-n2c(SCC(=O)Nc3ccccc3OC)nc(O)c(Cc3ccccc3)c2=O)cc1,30*,2,-6,-9,-1,0,22*
COc1ccc([C@H]2OC(=O)C[C@H]2C(=O)N2CCCC2)cc1OC,-2,-1,·,·,·,1,·
CC1(C)Oc2ccc(C(=O)N3CCCC3)cc2NC1=O,-2,0,·,·,·,2,·
Cc1ccc(/C=C/C(=O)Nc2cccc(S(=O)(=O)N3CCOCC3)c2)o1,36*,0,-8,-10,-3,3,5
O=C(O)CCc1ccc(-c2cccs2)n1-c1ccc(C(=O)O)cc1,37*,2,-5,-4,-3,0,10
Cc1ccc(/C=C/C(=O)NCc2ccc(S(N)(=O)=O)cc2)o1,42*,14,-1,0,·,-1,81*
CCN(CC)Cc1cc(O)c(CN(CC)CC)cc1O,30*,4,14,34,·,20,76*
O=C(O)/C=C\C(=O)Nc1ccccc1C#Cc1ccccc1,14,-3,-6,-3,-5,2,·
Cc1ccc(S(=O)(=O)NCC2CN(S(=O)(=O)c3ccc(C)cc3)c3ccccc3C(=O)N2c2ccc(F)cc2)cc1 (stereo not given),-2,-13,·,·,·,5,·
Cc1ccc(NCc2nc3ccccc3n2C)cc1,0,-2,9,-2,3,3,·
Cc1ccc(NS(=O)(=O)c2ccc3c(c2)NC(=O)CCS3)c(Cl)c1,-1,1,1,-6,-1,12,·
CCCCCCCCN1C(=O)[C@@H](CC(=O)NCc2ccc(OC)c(OC)c2)C[C@@]2(C(=O)OC)C1=C[C@H](C(C)C)O[C@@H]2C1CC1,3,-3,·,·,·,-8,·
CSc1ccc(-c2csc(N3CCC(C(N)=O)CC3)n2)cc1,-1,-1,·,·,·,16,·
COC(=O)c1ccc(S(=O)(=O)N2CCC(NC(=O)Cc3cccc(C)c3)CC2)cc1,3,1,·,·,·,3,·
CC(=O)Nc1ccc(-n2c(C)ccc2C)cc1,1,-3,2,4,-2,2,·
Cc1cc(-n2c(C)cc(C(=O)CSc3ccccn3)c2C)no1,26*,6,-7,-4,-4,16,18
SMILES,PRMT1 FP inh,SIAE inh,TCR CD3 inh,HTRA1 inhibitor,PAD4 inh,ABHD4 inh,PRMT1 confirm
COC(=O)[C@@]1(C(C)C)N=C(c2cc(OC)c(OC)c(OC)c2)[C@]2(O1)C(=O)N(Cc1cn(Cc3ccccc3)nn1)c1ccc(F)cc12,4,-1,·,·,·,6,·
CCCCN(C)c1c2c(nc3ncnn13)CCCC2,-4,-3,·,·,·,6,·
COc1cc(-n2c(C)nc3cc(C(=O)N4CCCCC4)ccc32)cc(OC)c1OC,-2,-16,·,·,·,-13,·
CC[n+]1c(/C=C(/C)SC)sc2ccccc21,96*,2,-6,8,-2,4,24*
C#CCNC(=O)CSCc1nc(-c2ccc(OCC)cc2)oc1C,10,3,·,·,·,4,·
NC(=O)CC(NSc1ccccc1[N+](=O)[O-])C(=O)O (stereo not given),34*,-2,4,-6,7,-3,23*
Cn1cc(P(=S)(N2CCOCC2)N2CCOCC2)cc1P(=O)(N1CCOCC1)N1CCOCC1,40*,-4,-6,-4,3,-6,6
COc1ccc(NC(=O)CSc2nc(N)c(C(=O)Nc3ccc(N(C)C)cc3)s2)cc1,·,·,·,1,-10,·,·
Cc1cc(Nc2ccccc2)nc(-c2ccccc2O)n1,0,-5,-2,-31,-1,-13,·
C=CCOc1cccc(C2C(C(=O)c3ccc(C)o3)=C(O)C(=O)N2c2nccs2)c1 (stereo not given),63*,2,-3,-6,-8,8,38*
CC(=O)c1c(N2CCN(C)CC2)nc(=S)n(Cc2ccccc2)c1C,39*,1,0,-3,-1,7,-5
Cc1c(Nc2cc(Cl)c3nonc3c2[N+](=O)[O-])c(=O)n(-c2ccccc2)n1C,59*,-3,6,10,·,8,58*
C=CS(=O)(=O)N(Cc1nnn(Cc2ccccc2)c1Br)[C@@H](CC(C)C)C(=O)OC,1,0,·,·,·,-1,·
Cc1cc(C)nc(SCC(=O)c2ccc(O)c(O)c2)n1,49*,6,9,13,1,23,42*
O=C(O)Cn1c2ccccc2c2n[nH]c(=S)nc21,42*,4,6,-19,4,-1,85*
CCOC(=O)[C@]12CCCCC/C=C\1N(Cc1ccc(OC)cc1)C(=O)[C@H]2CC(=O)NCc1cccs1,-9,1,·,·,·,-3,·
CCC(C)N(C(=O)c1oc(=O)c2ccccc2c1-c1ccc(C)cc1)C(C)CC (stereo not given),0,0,·,·,·,6,·
O=C1CC(Sc2nnnn2C2CCCCC2)C(=O)N1c1ccccc1 (stereo not given),75*,-1,-1,-12,-3,9,73*
COc1ccc(Nc2nc(-c3ccccc3O)nc3ccccc23)cc1,-1,14,-4,-33,-2,-5,·
Cc1cccc(NC(=S)N/N=C/c2cccc(O)c2)c1C,0,6,-4,-1,-9,-9,·
Cc1cc(S(=O)(=O)c2ccc(Cl)cc2)nc(S(=O)(=O)c2ccc(Cl)cc2)c1C#N,60*,9,-4,10,·,15,48*
COCCN1C(=O)Cc2c1nc(N)c1c(N)nc(N3CCN(c4ccc(F)cc4)CC3)c(C#N)c21,27*,7,11,14,-5,16,15
Cc1cc(O)c(C2=Nc3ccccc3SC(c3ccc(Cl)cc3)C2)c(=O)o1 (stereo not given),37*,-4,-8,0,6,-12,10

# From PubChem BioAssay
